Most compounds without a hit are left out; they make up all but 1.4% or so of the library.
NR2E3 ag-1 – human photoreceptor-specific nuclear receptor agonism; inhibition of corepressor binding, % at 3.98 µM; CHO-S Gal4-NCOR/VP16-NR2E3 two-hybrid, luciferase; 0.35% of 360,000 active; Q9Y5X4;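 active = inhibition above the mean of all tested compounds plus 3 SD, cut at about 70% in these data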;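 also: 0% = DMSO with NR2E3 transfected cells and 100% = cells lacking NR2E3 construct; higher means lower luciferase signal from less NR2E3 corepressor binding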
PG9 Ab binder – PG9 antibody binding by small molecule | AID 624416 | 0.43% of 360,000 active | TR-FRET gp120-PG9 antibody binding | inhibition, % at 6.7 µM; in the data active = inhibition above about 8.5%
NR2E3 ag-2 – NR2E3 (human) agonism | Q9Y5X4 | GST-NR2E3/biotin-RetCOR TR-FRET, 1536-well | inhibition of corepressor binding, % at 4.78 µM | 0.12% of 320,000 active;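 active = percent inhibition above the cutoff of mean plus 3 SD of all tested compounds, set per screening campaign, cut at about 20% in these data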;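 also: 0% = DMSO wells and 100% = biotin wells as full block of FRET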
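System: GST-tagged NR2E3 plus biotinylated RetCOR corepressor; Buffer or medium: pH 7.5 Tris-based buffer; Probe or stimulus: RetCOR corepressor, biotinylated, 7 nM; Doses: compound at 4.8 µM, single dose; Schedule: 5 h incubation at 4 °C; Technique: time-resolved FRET; Evaluation: percent inhibition of TR-FRET ratio; Replication: one well per compound, singlicate testing.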
Rev-erbA mod – modulators of human Rev-erb alpha DNA binding; P20393; Rev-erbα–FITC-DNA binding, fluorescence polarization, 90 min; activity, % at 10 µM; 0.79% of 370,000 active; AID 1259318;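 active = activity above about 14%, limit read from the data; passing the limit was not always enough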;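 also: 0% = DMSO wells with 35 nM protein and 100% = DMSO wells with 750 nM protein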
Target sequence (P20393 whole entry, looked up): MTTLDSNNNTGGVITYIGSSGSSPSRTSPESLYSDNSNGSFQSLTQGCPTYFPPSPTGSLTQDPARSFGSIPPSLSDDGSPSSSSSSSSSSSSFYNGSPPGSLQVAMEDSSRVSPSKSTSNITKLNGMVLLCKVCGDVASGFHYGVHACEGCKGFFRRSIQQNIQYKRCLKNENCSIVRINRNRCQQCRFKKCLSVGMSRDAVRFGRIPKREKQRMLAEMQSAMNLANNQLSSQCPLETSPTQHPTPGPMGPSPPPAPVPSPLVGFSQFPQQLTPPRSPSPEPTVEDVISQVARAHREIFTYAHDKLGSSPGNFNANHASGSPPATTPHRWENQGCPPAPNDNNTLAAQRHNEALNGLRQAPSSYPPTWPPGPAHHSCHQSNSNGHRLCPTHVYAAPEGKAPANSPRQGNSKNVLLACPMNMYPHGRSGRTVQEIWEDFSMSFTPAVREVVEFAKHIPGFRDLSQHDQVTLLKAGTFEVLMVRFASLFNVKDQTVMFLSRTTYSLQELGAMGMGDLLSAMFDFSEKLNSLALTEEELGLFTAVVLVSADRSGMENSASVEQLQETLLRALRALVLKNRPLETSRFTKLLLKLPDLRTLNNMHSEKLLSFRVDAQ
NR2E3 ag conf – NR2E3 agonism confirmed in two-hybrid assay; shares compounds with NR2E3 ag-1; CHO-S mammalian two-hybrid NR2E3-NCOR, luciferase luminescence; inhibition, % at 3.98 µM; 51% of 2,300 active; AID 624378;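 active = average inhibition above a cutoff equal to the mean inhibition of all tested compounds plus one SD, cut at about 70% in these data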;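 also: 0% = DMSO in NR2E3 cells and 100% = DMSO in cells lacking NR2E3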
VP16 counter – GAL4-VP16 reporter inhibition in NR2E3 agonist counterscreen; shares compounds with NR2E3 ag-1; CHO-S GAL4-VP16 luciferase reporter, luminescence; inhibition, % at 3.98 µM; 29% of 2,300 active; AID 624379;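 active = mean inhibition above a cutoff equal to the average over all tested compounds plus one standard deviation, cut at about 70% in these data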;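 also: luciferase from a UAS reporter driven by GAL4-VP16 transactivation; 0% = DMSO with VP16-transfected cells and 100% = DMSO with cells lacking VP16; higher means less reporter light so more repression of VP16 activity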
The depositor's hits bear a star; nt = no result shown.

SMILES	NR2E3 ag-1	PG9 Ab binder	NR2E3 ag-2	Rev-erbA mod	NR2E3 ag conf	VP16 counter
CC1CC(C)(C)N(C(=O)CN2C(=O)CCC2=O)c2ccccc21 (centres undefined)	-12.7	2.6	4.4	5.9	nt	nt
CCc1ccc(NC(=S)N(CCCN2CCOCC2)Cc2ccco2)cc1	66.3	-2.0	-2.0	-3.0	-7.4	-11.2
CCN1CC(CN(C)Cc2nc(COc3ccccc3)no2)CC1=O (centres undefined)	-6.8	-0.2	2.4	6.0	nt	nt
CCc1ccc([C@H]2C(C(=O)O)=C[C@@H](CC3CCCC3)N2S(=O)(=O)c2ccc(C)cc2)cc1	57.3	-2.3	nt	-2.9	6.6	2.6
COc1ccc(-n2cnnc2SCC(=O)Nc2cc(C(C)(C)C)nn2-c2ccccc2)cc1	66.2	-2.6	-1.4	2.8	19.9	14.5
CCOC(=O)/C(C#N)=C1\Nc2ccccc2N=C1N(CC(C)C)CC(C)C	41.2	-0.6	-1.1	4.3	nt	nt
Cc1ccc(C(=O)NC2CCCc3c2cnn3-c2ccc(F)cc2F)cn1 (centres undefined)	100.5*	0.9	2.2	1.7	95.2*	79.0*
Cc1ccc(C(CC(=O)N2CCCC2)c2ccccc2)c(O)c1C (centres undefined)	6.3	-1.6	-2.1	5.5	nt	nt
O=[N+]([O-])c1ccc(Sc2cccc[n+]2[O-])c2nonc12	101.7*	-2.0	nt	3.3	-44.0	-6.9
O=C(Cc1ccc(-c2ccccc2)cc1)NNC(=S)NCc1ccco1	53.9	-0.7	0.7	1.8	88.6*	59.0
COc1ccc(NC(=O)CN2C(=O)C(c3ccccc3)=NC23CCCCCC3)cc1	-31.9	-2.5	1.2	-1.4	nt	nt
Cc1cc(OCc2cc(C(=O)NC3CCC3)no2)cc(C)c1Cl	9.6	nt	-2.3	nt	nt	nt
COc1cc(C(=O)Nc2cc(-c3nc4cc(C)ccc4o3)ccc2C)cc(OC)c1OC	-33.3	4.7	2.4	18.0	nt	nt
O=C(CSc1nnc(Cn2nnc3ccccc32)o1)N(Cc1ccc(F)cc1)c1ccccc1	78.6*	2.0	-2.6	-1.0	88.4*	73.7*
Cc1ccc(S(=O)(=O)N2[C@@H](c3ccc(F)cc3)C(C(=O)O)=CC[C@H]2c2ccc(C(C)C)cc2)cc1	72.9*	2.0	1.8	-5.0	29.6	49.6
CC(C)(C)c1ccc(C(=O)Nc2ccc(CC(=O)O)cc2)o1	50.7	-2.0	0.3	-3.0	41.5	55.8
COc1ccc(NC(=S)Nc2cc(S(=O)(=O)N3CCCCC3)ccc2OC)cc1	nt	nt	-2.8	nt	nt	nt
CNc1c(NC(=O)COc2ccc(Cl)cc2)c(=O)oc2ccccc12	-12.8	-1.7	-1.1	-9.1	nt	nt
COc1ccc(S(=O)(=O)Nc2ccccc2C(=O)Nc2nc(-c3ccc(F)cc3)cs2)cc1OC	58.8	0.2	0.2	-1.5	97.1*	83.4*
CCC(=O)Nc1ccc(C(=O)COC(=O)c2nc3nccc(C)n3n2)cc1	-13.6	-0.5	1.3	-26.8	nt	nt
CCCN1C(=O)S/C(=C\c2ccc(N3CCOCC3)o2)C1=O	0.4	-9.4	-1.3	-0.8	nt	nt
CN(CC(=O)Nc1cccc(F)c1)C(=O)c1cccc(S(=O)(=O)N2CCN(c3ccc(F)cc3)CC2)c1	50.3	-1.4	nt	-2.6	45.7	26.4
O=C(c1ccccc1)C1CCN(c2ncnc3sccc23)CC1	nt	nt	nt	3.4	nt	nt
CC1(C(=O)Nc2cccc(C#N)c2)CCN1C(=O)Cc1ccc(-c2ccccc2)cc1 (centres undefined)	90.7*	-0.7	nt	-3.6	98.2*	89.8*
CC1Sc2ccc(S(=O)(=O)N3CCC(C(=O)Nc4cccc(Cl)c4)CC3)cc2NC1=O (centres undefined)	48.9	-1.5	-2.0	0.4	64.9	54.0
SMILES	NR2E3 ag-1	PG9 Ab binder	NR2E3 ag-2	Rev-erbA mod	NR2E3 ag conf	VP16 counter
On1ccccc1=S	101.2*	0.8	3.7	0.0	-97.4	4.4
CC(=O)c1cccc(NC(=O)COC(=O)CCNS(=O)(=O)c2ccccc2)c1	-21.3	-0.2	nt	0.4	nt	nt
Cc1ccc(C(=O)NCCC(=O)NCc2ccco2)cc1	4.9	-1.8	1.2	3.9	nt	nt
CCOc1ccc(NC(=O)CC2C(=O)N(c3cccc(OC)c3)C(=O)N2CCOC)cc1 (centres undefined)	-9.2	1.1	-6.5	5.1	nt	nt
c1ccc(-c2nc(NCc3ccco3)c3ccccc3n2)nc1	83.0*	-1.8	0.2	-1.5	10.8	-1.9
COc1ccc(OC)c(-c2csc(NC(=O)Cc3ccc(F)cc3)n2)c1	-5.2	-1.1	5.7	4.8	nt	nt
CCOC(=O)Cc1csc(NC(=O)c2ccc(Br)s2)n1	nt	nt	6.8	nt	nt	nt
COc1cccc(NC(=O)C2(C)CCN2C(=O)Cc2ccc(C(C)C)cc2)c1 (centres undefined)	-3.4	-0.8	nt	-7.0	nt	nt

Source: PubChem
